*1 amine or outer side, *2 acyl side, *3 side chain or, on linkers, in order; H or OH if unused. Where a SMILES comes first, the peptide text is derived from it. Bridges are numbered along the chain shown (N, C = ends). [ ]: non-standard residue; d: D form. The star is where a group is joined. oXylylene = c1ccc(C[*:2])c(C[*:1])c1; Pent4ynoyl = C#CCCC(=O)*
Key:
[1] = Solubility as observed by the authors; assay type: physicochemical
HeLa-Htt103Q cells = test: Htt103Q aggregate assay, cellular model of Huntington's disease; assay type: cell-based; conditions: HeLa cells expressing CFP-htt103Q, 20 μM peptide, aggregates <1 μm
How it was run: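 HeLa cells expressing CFP-Htt103Q were treated with peptide, then fixed in 2% PFA in PBS. An observer blinded to condition counted CFP-positive aggregates <1 μm by fluorescence microscopy. Scores were the percentage of cells carrying small aggregates and the number of small aggregates per cell.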

[2] = system: HeLa cells stably expressing GFP-LC3; test: GFP-LC3 puncta assay of autophagic flux, with and without bafilomycin A1; assay type: cell-based
How it was run: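 HeLa cells stably expressing GFP-LC3 were given peptide for 2 h in serum-free Opti-MEM acidified with 0.15% (v/v) 6 N HCl, with or without bafilomycin A1. Cells were fixed in 2% PFA in PBS and GFP-LC3 puncta per cell were counted by fluorescence microscopy, with ≥100 cells per sample. Triplicate samples, mean ± SEM, t test versus DMSO; ≥3 independent experiments.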

In the case of “(HT)-VcNAcFHIWH (sidechain bridge or staple) [HT-DD5-o]”, the “solubility compared with DD5-o” value ([1]; medium not stated, N-terminal tag attached to DD5-o) is reported as “equally soluble as DD5-o”.

With `C#CCCC(=O)N[C@H](C(=O)N[C@@H]1CSCc2ccccc2CSC[C@H](C(=O)N[C@@H](Cc2ccccc2)C(=O)N[C@@H](Cc2c[nH]cn2)C(=O)N[C@H](C(=O)N[C@@H](Cc2c[nH]c3ccccc23)C(=O)N[C@@H](Cc2c[nH]cn2)C(N)=O)[C@@H](C)CC)NC(=O)[C@H](C)NC(=O)[C@H](CC(N)=O)NC1=O)C(C)C` [DD5-o] (Pent4ynoyl-V[dC]NA[dC]FHIWH-NH2; linker 2-5 via oXylylene) the “number of small htt103Q aggregates observed per cell” value (HeLa-Htt103Q cells) was “significant decrease”, the “percentage of cells that have small htt103Q aggregates” value (HeLa-Htt103Q cells) was “significant decrease” and the solubility in water ([1]; judged for 2D-NMR experiments) was “not soluble enough in water for 2D-NMR experiments”. For the same compound, the “extent of autophagy induction relative to Tat-Beclin 1 (GFP-LC3 puncta)” value ([2]; 10 μM peptide, 2 h) was “slightly less activity than Tat-Beclin 1” and the “change in GFP-LC3 puncta upon cotreatment with Baf A1” value ([2]; peptide 2 h plus bafilomycin A1) was “further increase in GFP-LC3 puncta”.

Source: publication PMC5473019 (Journal of the American Chemical Society, 2017)
